Data taken from ChEMBL document CHEMBL3272128, “Antileukemic activity of derivatives of 1-phenyl-2,5-dimethyl-3,4-bis(hydroxymethyl)pyrrole bis(N-methylcarbamate)” (J Med Chem, 1977).

Key:
P388 [1] = test: Antileukemic activity against mouse P388 cells allografted in male CDF1 mouse assessed as tumor growth inhibition at 50 mg/kg, ip using hydroxypropylcellulose suspension total 9 daily doses started 24 hrs after tumor inoculation; type: functional; settings: route intraperitoneal
Outline: (§1)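 Male CDF1 mice received P388 ascitic fluid ip, then ip doses in Flucel (hydroxypropylcellulose) suspension, nine daily, beginning 24 h after inoculation. Efficacy was median survival time as % T/C; values > 125 were considered significant.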

P388 [2] = test: Antileukemic activity against mouse P388 cells allografted in male CDF1 mouse assessed as change in body weight at 25 mg/kg, ip using hydroxypropylcellulose suspension total 9 daily doses started 24 hrs after tumor inoculation; type: functional; settings: route intraperitoneal
Outline: (§2)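 Male CDF1 mice were inoculated ip with P388 ascitic fluid. Compound was given ip as a Flucel (hydroxypropylcellulose) suspension, nine daily doses from 24 h after inoculation. Animal weight difference (T − C, g) was recorded on the fifth day.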

Mus musculus [3] = test: Toxicity in male CDF1 mouse allografted with mouse P388 cells assessed as survivors on day 5 at 12.5 mg/kg, ip using hydroxypropylcellulose suspension; type: organism-based; design: dose 12.5 mg/kg, route intraperitoneal; settings: in vivo
Outline: (§3)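 Male CDF1 mice received an ip inoculation of P388 leukemia ascitic fluid. Dosing was ip in a hydroxypropylcellulose (Flucel) suspension, once daily for nine days, beginning 24 h after tumor implantation. Toxicity was scored as survivors recorded on the fifth day.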

P388 [4] = test: Antileukemic activity against mouse P388 cells allografted in male CDF1 mouse assessed as tumor growth inhibition at 12.5 mg/kg, ip using hydroxypropylcellulose suspension total 9 daily doses started 24 hrs after tumor inoculation; type: functional; settings: route intraperitoneal; outline: as §1
P388 [5] = test: Antileukemic activity against mouse P388 cells allografted in male CDF1 mouse assessed as tumor growth inhibition at 25 mg/kg, ip using hydroxypropylcellulose suspension total 9 daily doses started 24 hrs after tumor inoculation; type: functional; settings: route intraperitoneal; outline: as §1
Mus musculus [6] = test: Toxicity in male CDF1 mouse allografted with mouse P388 cells assessed as survivors on day 5 at 25 mg/kg, ip using hydroxypropylcellulose suspension; type: organism-based; design: dose 25 mg/kg, route intraperitoneal; settings: in vivo; outline: as §3
P388 [7] = test: Antileukemic activity against mouse P388 cells allografted in male CDF1 mouse assessed as change in body weight at 12.5 mg/kg, ip using hydroxypropylcellulose suspension total 9 daily doses started 24 hrs after tumor inoculation; type: functional; settings: route intraperitoneal; outline: as §2
P388 [8] = test: Antileukemic activity against mouse P388 cells allografted in male CDF1 mouse assessed as change in body weight at 50 mg/kg, ip using hydroxypropylcellulose suspension total 9 daily doses started 24 hrs after tumor inoculation; type: functional; settings: route intraperitoneal; outline: as §2
Mus musculus [9] = test: Toxicity in male CDF1 mouse allografted with mouse P388 cells assessed as survivors on day 5 at 50 mg/kg, ip using hydroxypropylcellulose suspension; type: organism-based; design: dose 50 mg/kg, route intraperitoneal; settings: in vivo; outline: as §3
P388 [10] = test: Antileukemic activity against mouse P388 cells allografted in male CDF1 mouse assessed as change in body weight at 12.5 mg/kg, ip using saline as vehicle total 9 daily doses started 24 hrs after tumor inoculation; type: functional; settings: route intraperitoneal
Outline: (§4)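 In male CDF1 mice bearing ip-inoculated P388 ascitic fluid, drug was given ip in saline vehicle, once daily for nine doses starting 24 h after inoculation. Body weight difference, treated minus control (g), was recorded on day 5.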

P388 [11] = test: Antileukemic activity against mouse P388 cells allografted in male CDF1 mouse assessed as tumor growth inhibition at 25 mg/kg, ip using saline as vehicle total 9 daily doses started 24 hrs after tumor inoculation; type: functional; settings: route intraperitoneal
Outline: (§5)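 P388 ascitic fluid was given ip to male CDF1 mice. Treatment was ip in saline, nine daily doses from 24 h post-inoculation. Median survival time was expressed as % T/C, and % T/C > 125 was considered significant.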

P388 [12] = test: Antileukemic activity against mouse P388 cells allografted in male CDF1 mouse assessed as tumor growth inhibition at 50 mg/kg, ip using saline as vehicle total 9 daily doses started 24 hrs after tumor inoculation; type: functional; settings: route intraperitoneal; outline: as §5
P388 [13] = test: Antileukemic activity against mouse P388 cells allografted in male CDF1 mouse assessed as change in body weight at 50 mg/kg, ip using saline as vehicle total 9 daily doses started 24 hrs after tumor inoculation; type: functional; settings: route intraperitoneal; outline: as §4
Mus musculus [14] = test: Toxicity in male CDF1 mouse allografted with mouse P388 cells assessed as survivors on day 5 at 12.5 mg/kg, ip using saline as vehicle; type: organism-based; design: dose 12.5 mg/kg, route intraperitoneal; settings: in vivo
Outline: (§6)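 P388 leukemia ascitic fluid was implanted ip into male CDF1 mice. Compound was given ip in saline vehicle as nine daily doses, starting 24 h post-inoculation. Survivor counts were taken on day 5.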

P388 [15] = test: Antileukemic activity against mouse P388 cells allografted in male CDF1 mouse assessed as change in body weight at 25 mg/kg, ip using saline as vehicle total 9 daily doses started 24 hrs after tumor inoculation; type: functional; settings: route intraperitoneal; outline: as §4
P388 [16] = test: Antileukemic activity against mouse P388 cells allografted in male CDF1 mouse assessed as tumor growth inhibition at 12.5 mg/kg, ip using saline as vehicle total 9 daily doses started 24 hrs after tumor inoculation; type: functional; settings: route intraperitoneal; outline: as §5
Mus musculus [17] = test: Toxicity in male CDF1 mouse allografted with mouse P388 cells assessed as survivors on day 5 at 25 mg/kg, ip using saline as vehicle; type: organism-based; design: dose 25 mg/kg, route intraperitoneal; settings: in vivo; outline: as §6
Mus musculus [18] = test: Toxicity in male CDF1 mouse allografted with mouse P388 cells assessed as survivors on day 5 at 50 mg/kg, ip using saline as vehicle; type: organism-based; design: dose 50 mg/kg, route intraperitoneal; settings: in vivo; outline: as §6
P388 [19] = test: Antileukemic activity against mouse P388 cells allografted in female CDF1 mouse assessed as tumor growth inhibition at 25 mg/kg, ip using hydroxypropylcellulose suspension total 9 daily doses started 24 hrs after tumor inoculation; type: functional; settings: route intraperitoneal
Outline: (§7)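 P388 ascitic fluid was inoculated ip into female CDF1 mice. Dosing was ip in a Flucel (hydroxypropylcellulose) suspension, given daily for nine doses beginning 24 h post-inoculation. Activity was median survival time expressed as % T/C, with % T/C > 125 taken as significant.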

P388 [20] = test: Antileukemic activity against mouse P388 cells allografted in female CDF1 mouse assessed as tumor growth inhibition at 200 mg/kg, ip using hydroxypropylcellulose suspension total 9 daily doses started 24 hrs after tumor inoculation; type: functional; settings: route intraperitoneal; outline: as §7
P388 [21] = test: Antileukemic activity against mouse P388 cells allografted in female CDF1 mouse assessed as tumor growth inhibition at 100 mg/kg, ip using hydroxypropylcellulose suspension total 9 daily doses started 24 hrs after tumor inoculation; type: functional; settings: route intraperitoneal; outline: as §7
P388 [22] = test: Antileukemic activity against mouse P388 cells allografted in female CDF1 mouse assessed as change in body weight at 25 mg/kg, ip using hydroxypropylcellulose suspension total 9 daily doses started 24 hrs after tumor inoculation; type: functional; settings: route intraperitoneal
Outline: (§8)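 Female CDF1 mice got P388 ascitic fluid ip. Test agent was given ip as a Flucel (hydroxypropylcellulose) suspension, nine daily doses starting 24 h after tumor inoculation. Read-out was the treated minus control animal weight difference (T − C, g), recorded on day 5.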

P388 [23] = test: Antileukemic activity against mouse P388 cells allografted in female CDF1 mouse assessed as change in body weight at 200 mg/kg, ip using hydroxypropylcellulose suspension total 9 daily doses started 24 hrs after tumor inoculation; type: functional; settings: route intraperitoneal; outline: as §8
P388 [24] = test: Antileukemic activity against mouse P388 cells allografted in female CDF1 mouse assessed as change in body weight at 6.25 mg/kg, ip using hydroxypropylcellulose suspension total 9 daily doses started 24 hrs after tumor inoculation; type: functional; settings: route intraperitoneal; outline: as §8
P388 [25] = test: Antileukemic activity against mouse P388 cells allografted in female CDF1 mouse assessed as change in body weight at 100 mg/kg, ip using hydroxypropylcellulose suspension total 9 daily doses started 24 hrs after tumor inoculation; type: functional; settings: route intraperitoneal; outline: as §8
Mus musculus [26] = test: Toxicity in female CDF1 mouse allografted with mouse P388 cells assessed as survivors on day 5 at 25 mg/kg, ip using hydroxypropylcellulose suspension; type: organism-based; design: dose 25 mg/kg, route intraperitoneal; settings: in vivo
Outline: (§9)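 Female CDF1 mice were inoculated ip with P388 leukemia ascitic fluid. Test agent was suspended in hydroxypropylcellulose (Flucel) and given ip as nine daily doses, starting 24 h after tumor inoculation. Survivors were counted on day 5 as the toxicity read-out.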

Mus musculus [27] = test: Toxicity in female CDF1 mouse allografted with mouse P388 cells assessed as survivors on day 5 at 200 mg/kg, ip using hydroxypropylcellulose suspension; type: organism-based; design: dose 200 mg/kg, route intraperitoneal; settings: in vivo; outline: as §9
Mus musculus [28] = test: Toxicity in female CDF1 mouse allografted with mouse P388 cells assessed as survivors on day 5 at 50 mg/kg, ip using hydroxypropylcellulose suspension; type: organism-based; design: dose 50 mg/kg, route intraperitoneal; settings: in vivo; outline: as §9
P388 [29] = test: Antileukemic activity against mouse P388 cells allografted in female CDF1 mouse assessed as tumor growth inhibition at 50 mg/kg, ip using hydroxypropylcellulose suspension total 9 daily doses started 24 hrs after tumor inoculation; type: functional; settings: route intraperitoneal; outline: as §7
P388 [30] = test: Antileukemic activity against mouse P388 cells allografted in female CDF1 mouse assessed as change in body weight at 50 mg/kg, ip using hydroxypropylcellulose suspension total 9 daily doses started 24 hrs after tumor inoculation; type: functional; settings: route intraperitoneal; outline: as §8

Row | Compound | T/C (P388 [1]) | Activity (P388 [2]) | Activity (Mus musculus [3]) | T/C (P388 [4]) | T/C (P388 [5]) | Activity (Mus musculus [6]) | Activity (P388 [7]) | Activity (P388 [8]) | also measured
1 | CCCCc1ccc(-n2c(C)c(COC(=O)NC)c(COC(=O)NC)c2C)cc1 | 65% | -4.1 g | Non-toxic | 190% | 152% | Non-toxic | -3.1 g | -4.9 g | –
2 | CNC(=O)OCc1c(COC(=O)NC)c(C)n(-c2ccc(Br)cc2)c1C | 88% | -3.9 g | Non-toxic | 152% | 142% | Non-toxic | -2 g | -4.9 g | –
3 | CNC(=O)OCc1c(COC(=O)NC)c(C)n(-c2ccc(OC)cc2)c1C | 171% | -2.4 g | Non-toxic | 152% | 142% | Non-toxic | -2.6 g | -0.5 g | Activity (Mus musculus [9]): Non-toxic
4 | CCOc1ccc(-n2c(C)c(COC(=O)NC)c(COC(=O)NC)c2C)cc1 | 90% | -3.4 g | Non-toxic | 152% | 150% | Non-toxic | -3 g | -3.8 g | –
5 | CNC(=O)OCc1c(COC(=O)NC)c(C)n(-c2ccc3c(c2)OCO3)c1C | <50% | -1.6 g | Non-toxic | 132% | 146% | Non-toxic | -1.1 g | -3.4 g | –
6 | CNC(=O)OCc1c(COC(=O)NC)c(C)n(-c2ccc(C)cc2)c1C | 133% | -2.3 g | Non-toxic | 142% | 136% | Non-toxic | -2.5 g | -2.6 g | Activity (Mus musculus [9]): Non-toxic
7 | CNC(=O)OCc1c(COC(=O)NC)c(C)n(-c2ccc(F)cc2)c1C | 133% | -2.1 g | Non-toxic | 142% | 155% | Non-toxic | -2.6 g | -2.6 g | Activity (Mus musculus [9]): Non-toxic
8 | CNC(=O)OCc1c(COC(=O)NC)c(C)n(-c2ccc(Cl)cc2)c1C | – | – | – | – | – | – | – | – | Activity (P388 [10]): -1.3 g; T/C (P388 [11]): 142%; T/C (P388 [12]): 80%; Activity (P388 [13]): -2.9 g; Activity (Mus musculus [14]): Non-toxic; Activity (P388 [15]): -3.8 g; T/C (P388 [16]): 145%; Activity (Mus musculus [17]): Non-toxic
9 | CNC(=O)OCc1c(COC(=O)NC)c(C)n(-c2ccc(Cl)c(Cl)c2)c1C | – | – | – | – | – | – | – | – | Activity (P388 [10]): -1.5 g; Activity (Mus musculus [18]): Non-toxic; T/C (P388 [11]): 148%; T/C (P388 [12]): 84%; Activity (P388 [13]): -2.6 g; Activity (Mus musculus [14]): Non-toxic; Activity (P388 [15]): -2.9 g; T/C (P388 [16]): 160%; Activity (Mus musculus [17]): Non-toxic
10 | COc1ccc(-n2c(C)c(COC(C)=O)c(COC(C)=O)c2C)cc1 | 75% | -3.8 g | Non-toxic | 157% | 95% | Non-toxic | -1.6 g | -3.2 g | –
11 | CNC(=O)OCc1c(COC(=O)NC)c(C)n(-c2ccccc2)c1C | – | -1.7 g | – | 145% | 148% | Non-toxic | -1.3 g | – | T/C (P388 [19]): 127%; T/C (P388 [20]): <50%; T/C (P388 [21]): <50%; Activity (P388 [22]): -1.6 g; Activity (P388 [23]): -1.5 g; Activity (P388 [24]): -2.1 g; Activity (P388 [25]): -2.1 g; Activity (Mus musculus [26]): Non-toxic; Activity (Mus musculus [27]): Toxic; Activity (Mus musculus [28]): Non-toxic; T/C (P388 [29]): <50%; Activity (P388 [30]): -2 g
